Data from ChEMBL document CHEMBL1155832, “Design, synthesis, and biological evaluation of antiviral agents targeting flavivirus envelope proteins” (J Med Chem, 2008).

Experiments:
Yellow fever virus [1] = test: Antiviral activity against IRES-luciferase tagged Yellow fever virus in BHK15 cells assessed as reduction of luciferase activity after 36 hrs; assay type: functional, organism-based; conditions: BHK15, 36 h
[2] = Therapeutic index, ratio of CC50 for BHK15 cells to EC50 IRES-luciferase tagged Yellow fever virus; assay type: cell-based; conditions: hamster, read-out: Ratio CC50/EC50
[3] = Cytotoxicity against BHK15 cells assessed as cell viability after 36 hrs by MTT assay; assay type: cell-based, Mesocricetus auratus; conditions: hamster, bhk15, 36 h
Yellow fever virus [4] = test: Antiviral activity against IRES-luciferase tagged Yellow fever virus in BHK15 cells assessed as reduction of luciferase activity at 50 uM after 36 hrs; assay type: functional; conditions: BHK15, 36 h
Outline: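 Primary screen of the YFV-IRES-Luc (YFV 17D reporter) infection at MOI 0.1 in confluent BHK-15 cells. Compound was given at a single 50 µM concentration for ~36 h at 37 °C, 5% CO2. Percent inhibition came from lysate firefly luciferase luminescence versus DMSO-treated infected cells. Over 50% inhibition counted as active.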

dengue virus type 2 = test: Antiviral activity against Dengue virus 2 16681 in BHK15 cells at 50 uM after 48 hrs by immunofluorescence assay; assay type: functional; conditions: Dengue virus, 16681, BHK15, 48 h
Outline: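 Den-2 strain 16681 added to BHK monolayers at MOI 0.025 for 1 h at room temperature, then washed with PBS. Overlaid with MEM + 2.5% FBS containing compound at 50 µM and kept at 34 °C for 48 h. Fixed cells were stained with anti-dengue capsid antibody (2 h), a TRITC secondary and DAPI. Infected versus total cells were counted in three random fields per well to give percent inhibition.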

| SMILES | EC50 (Yellow fever virus [1]) | selectivity ratio [2] | CC50 [3] | inhibition at 50 µM (Yellow fever virus [4]) | inhibition at 50 µM (dengue virus type 2) |
| --- | --- | --- | --- | --- | --- |
| COC(=O)c1sc(N(Cc2ccc(C(C)=O)cc2)C(C)=O)nc1C | > 50 µM | – | – | – | – |
| Cc1nc(-n2nc(-c3ccccc3)cc2-c2ccccc2)sc1C(=O)/C=C/c1ccc(Cl)c(Cl)c1 | 51 µM | 1.37 | 70 µM | – | – |
| Cc1nc(-n2nc(-c3ccccc3)cc2-c2ccccc2)sc1C(=O)OCC12CC3CC(CC(C3)C1)C2 | > 50 µM | – | – | – | – |
| Nc1ccc(SCc2csc(-c3ccc(Cl)cc3)n2)cc1 | 29 µM | 5.2 | 151 µM | – | – |
| Nc1ccc(SCc2csc(-c3ccccc3)n2)cc1 | 37 µM | 4.2 | 155 µM | – | – |
| CC(=O)c1ccc(NC(=O)Nc2nc(C)c(C(=O)NCc3ccc(Cl)cc3Cl)s2)cc1 | > 50 µM | – | – | – | – |
| COC(=O)c1sc(-c2ccc(Cl)cc2)nc1C(Br)Br | 0.9 µM | 170 | 153 µM | 99% | 99% |
| C/C(=N\NC(N)=O)c1ccc(NC(=O)Nc2nc(C)c(C(=O)NCc3ccc(Cl)cc3Cl)s2)cc1 | > 50 µM | – | – | – | – |
| Cc1nc(-n2nc(-c3ccccc3)cc2-c2ccccc2)sc1C(=O)OC(C)C | > 50 µM | – | – | – | – |
| Cc1nc(-c2ccc(Cl)cc2)sc1C(=O)OCC12CC3CC(CC(C3)C1)C2 | > 50 µM | – | – | – | – |
| CC(=O)c1ccc(NC(=O)Nc2nc(C)c(C(=O)O)s2)cc1 | > 50 µM | – | – | – | – |
| COC(=O)c1sc(N(Cc2ccc(C(C)=O)cc2)Cc2ccc(C(C)=O)cc2)nc1C | 25 µM | 8 | 200 µM | – | – |
| COC(=O)c1sc(NC(=O)Nc2ccc(/C(C)=N/NC(=N)N)cc2)nc1C | > 50 µM | – | – | – | – |
| CC(=O)c1ccc(NC(=O)Nc2nc(C)c(C(=O)NCc3ccc(Cl)c(Cl)c3)s2)cc1 | 37 µM | 3.7 | 138 µM | – | – |
| Cc1nc(-n2nc(-c3ccccc3)cc2-c2ccccc2)sc1C(=O)OCc1ccc(I)cc1 | > 50 µM | – | – | – | – |
| Nc1ccc(SCc2csc(-c3ccccc3Cl)n2)cc1 | 40 µM | 3.2 | 131 µM | – | – |
| c1ccc(-c2cc(-c3ccccc3)[nH]n2)cc1 | 44 µM | 2.8 | 123 µM | – | – |
| COC(=O)c1sc(-c2ccc(Cl)cc2)nc1C | > 50 µM | – | – | – | – |
| ClCc1csc(-c2ccc(Cl)cc2)n1 | > 50 µM | – | – | – | – |
| COC(=O)c1sc(NC(=O)Nc2ccc(C(C)=O)cc2)nc1C | 13.9 µM | 11.2 | 155 µM | – | – |

| SMILES | EC50 (Yellow fever virus [1]) | selectivity ratio [2] | CC50 [3] | inhibition at 50 µM (Yellow fever virus [4]) | inhibition at 50 µM (dengue virus type 2) |
| --- | --- | --- | --- | --- | --- |
| COC(=O)c1sc(-c2ccccc2)nc1C | > 50 µM | – | – | – | – |
| Cc1nc(-n2nc(-c3ccccc3)cc2-c2ccccc2)sc1C(=O)O | > 50 µM | – | – | – | – |
| Nc1ccccc1SCc1csc(-c2ccccc2)n1 | 46 µM | 2.6 | 119 µM | – | – |
| Cc1nc(-n2nc(-c3ccccc3)cc2-c2ccccc2)sc1C(=O)NCc1ccc(Cl)c(Cl)c1 | 5 µM | 37 | 186 µM | – | – |
| CC(=O)c1ccc(CN(Cc2ccc(C(C)=O)cc2)c2nc(C)c(C(=O)NCc3ccc(Cl)cc3Cl)s2)cc1 | > 50 µM | – | – | – | – |
| Cc1nc(-c2ccc(Cl)cc2)sc1C(=O)NCc1ccc(Cl)c(Cl)c1 | > 50 µM | – | – | – | – |
| Cc1csc(-c2ccc(Cl)cc2)n1 | > 50 µM | – | – | – | – |
| Clc1ccc(-c2nc(CSc3cccc(Cl)c3)cs2)cc1 | > 50 µM | – | – | – | – |
| Cc1nc(-n2nc(-c3ccccc3)cc2-c2ccccc2)sc1C(=O)Oc1ccc(I)cc1 | > 50 µM | – | – | – | – |
| C/C(=N\NC(=N)N)c1ccc(NC(=O)Nc2nc(C)c(C(=O)NCc3ccc(Cl)cc3Cl)s2)cc1 | 37.6 µM | 4.1 | 154 µM | – | – |
| C/C(=N\NC(=N)N)c1ccc(NC(=O)Nc2ccc(/C(C)=N/NC(=N)N)cc2)cc1 | 13 µM | 30.6 | 398 µM | – | – |
| CCOC(=O)c1sc(-n2nc(-c3ccccc3)cc2-c2ccccc2)nc1C | > 50 µM | – | – | – | – |
| Nc1ccccc1SCc1csc(-c2cccnc2)n1 | > 50 µM | – | – | – | – |
| Nc1ccccc1SCc1csc(-c2ccc(Cl)cc2)n1 | 31 µM | 2 | 61 µM | – | – |
| CCCCCCCCOC(=O)c1sc(-n2nc(-c3ccccc3)cc2-c2ccccc2)nc1C | > 50 µM | – | – | – | – |
| COC(=O)c1sc(NC(=O)Nc2ccc(/C(C)=N/NC(N)=O)cc2)nc1C | > 50 µM | – | – | – | – |
| COC(=O)c1sc(-c2ccncc2)nc1C | > 50 µM | – | – | – | – |
| Nc1ccccc1SCc1csc(-c2ccccc2Cl)n1 | 46 µM | 2.9 | 133 µM | – | – |
| Nc1ccc(SCc2csc(-c3cccnc3)n2)cc1 | > 50 µM | – | – | – | – |
